GASC-1 inh = inhibitors of GASC-1 histone demethylase, primary screen, biochemical, fluorescence, DELFIA europium | inhibition, % at 2.35 µM | hit rate 0.069% among 330,000 | AID 2099, 2009 | Lysine-specific demethylase 4C (Homo sapiens), Q9H3R0 | GST-JMJD2C(1-420) H3K9me3 demethylation;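 active means more than half of a compound's replicate wells show inhibition beyond 50%, single wells judged on their own value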;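 further: signal counts dimethyl H3K9 product captured on neutravidin plate; 0% = median of DMSO wells and 100% = 0.3 times that DMSO median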
PP5 primary = PP5 phosphatase inhibitors, primary screen, biochemical, fluorescence | Serine/threonine-protein phosphatase 5 (Homo sapiens), P53041 | purified PP5c, OMFP substrate fluorescence | inhibition, % at 6.7 µM | hit rate 0.18% among 320,000;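 active means inhibition above the campaign's mean inhibition across all tested compounds plus 3 SD, cut at about 9.5% in these data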;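 further: 0% = DMSO only and 100% = 100 µM cantharidin control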
T cruzi repl = inhibitors of intracellular T. cruzi growth, primary screen, luminescence, NIH3T3 host cells; hit rate 1.4% among 300,000; inhibition, % (no concentration beside the values); T. cruzi beta-gal in NIH3T3, 90 h;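 active means mean inhibition across valid replicates above about 55%, limit read from the data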;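 further: signal also drops with host cell toxicity which is not excluded here; 0% = plate median of DMSO wells and 100% = zero luminescence signal; higher percent means less beta-gal luminescence so fewer parasites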
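Assay system: NIH/3T3 host cells with β-galactosidase reporter T. cruzi; input: 5,000 host fibroblasts per well; compound: single 50 nL compound addition per well in DMSO; timing: ≥90 h infection period, 3 h prior cell attachment; measured by: GalScreen β-gal luminescence, detergent lysis, 60 min; evaluation: percent inhibition of parasite-derived β-gal signal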
H9c2 protect = cardioprotection against H2O2-induced cell death, primary screen, uHTS, H9c2 cells, ATPLite luminescence; protection from H2O2 cell death, % at 20 µM; H9c2 cardiomyocytes, H2O2 injury protection, 2 h; hit rate 0.63% among 360,000;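 active means compounds giving at least 50% protection of heart cells from peroxide-induced death in the single-dose screen, raw or plate-pattern-corrected value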;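 further: 0% = DMSO wells with peroxide and 100% = DMSO wells without peroxide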
CTSL1 counter = Fasciola hepatica cathepsin L1 inhibitors, primary screen, counter-screen for PFM18AAP inhibitor project, biochemical, QFRET, fluorogenic peptide substrate; recombinant F. hepatica cathepsin L1, Z-Leu-Arg-MCA fluorescence; inhibition, % at 5.96 µM; AID 1906, 2009; hit rate 0.49% among 300,000;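 active means inhibition above the mean of all tested compounds plus 3 SD, set per screening campaign, cut at about 17% in these data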;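 further: 0% = plate median of test compound wells and 100% = 1 µM Z-Phe-Ala-diazomethylketone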
pCIP destab = p/CIP-EGFP fusion destabilizers, primary screen, fluorescence, F442A cells; Q05BA5; 16 h; decrease of EGFP signal, % at 10 µM; hit rate 0.01% among 290,000; AID 1984, 2009;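 active means EGFP signal decrease of at least 30% at 10 µM or well 3 SD below plate mean, unless failing retest; inactive means the rest, including hits failing retest or dose response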
Target sequence (Q05BA5 1-1403): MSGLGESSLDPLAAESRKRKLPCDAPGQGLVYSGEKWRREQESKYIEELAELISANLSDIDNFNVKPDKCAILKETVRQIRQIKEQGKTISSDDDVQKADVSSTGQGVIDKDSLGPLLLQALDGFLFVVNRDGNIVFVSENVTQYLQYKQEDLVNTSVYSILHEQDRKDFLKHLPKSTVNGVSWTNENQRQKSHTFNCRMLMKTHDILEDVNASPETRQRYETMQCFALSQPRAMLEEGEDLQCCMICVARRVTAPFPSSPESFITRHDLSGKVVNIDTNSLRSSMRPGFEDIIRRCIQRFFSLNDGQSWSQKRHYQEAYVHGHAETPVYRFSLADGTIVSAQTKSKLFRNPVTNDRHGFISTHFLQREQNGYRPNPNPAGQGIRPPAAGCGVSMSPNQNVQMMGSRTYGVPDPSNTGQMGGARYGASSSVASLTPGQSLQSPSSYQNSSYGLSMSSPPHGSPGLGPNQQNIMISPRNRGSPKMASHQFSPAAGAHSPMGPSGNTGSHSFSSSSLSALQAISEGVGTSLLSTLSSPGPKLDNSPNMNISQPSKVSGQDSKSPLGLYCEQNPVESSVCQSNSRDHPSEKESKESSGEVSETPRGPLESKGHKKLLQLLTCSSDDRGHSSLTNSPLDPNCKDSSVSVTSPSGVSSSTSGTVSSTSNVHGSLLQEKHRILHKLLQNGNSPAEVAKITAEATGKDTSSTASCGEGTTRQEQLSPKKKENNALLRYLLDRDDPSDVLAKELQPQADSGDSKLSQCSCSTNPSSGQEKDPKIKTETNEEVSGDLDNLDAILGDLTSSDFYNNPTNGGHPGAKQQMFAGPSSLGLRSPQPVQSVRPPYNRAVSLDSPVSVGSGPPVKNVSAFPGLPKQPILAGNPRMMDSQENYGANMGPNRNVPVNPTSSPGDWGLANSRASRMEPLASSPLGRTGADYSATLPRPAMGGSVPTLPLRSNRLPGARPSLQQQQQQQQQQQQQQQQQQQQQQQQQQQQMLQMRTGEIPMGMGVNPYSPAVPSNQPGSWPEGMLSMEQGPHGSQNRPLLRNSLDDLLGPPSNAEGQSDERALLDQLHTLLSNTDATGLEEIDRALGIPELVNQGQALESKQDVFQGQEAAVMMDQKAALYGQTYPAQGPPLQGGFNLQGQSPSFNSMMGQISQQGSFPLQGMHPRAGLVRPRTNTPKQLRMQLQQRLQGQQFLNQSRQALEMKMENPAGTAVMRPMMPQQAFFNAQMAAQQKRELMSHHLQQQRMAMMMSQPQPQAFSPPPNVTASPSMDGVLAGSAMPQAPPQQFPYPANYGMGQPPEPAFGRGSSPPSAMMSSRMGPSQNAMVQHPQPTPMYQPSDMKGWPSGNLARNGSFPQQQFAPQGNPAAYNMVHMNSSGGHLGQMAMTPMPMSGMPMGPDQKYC
PP5 inh confirm = PP5 phosphatase inhibitors, confirmation, biochemical, fluorescence, human | shares compounds with PP5 primary | Purified PP5, fluorogenic phosphatase substrate | inhibition, % at 6.7 µM | hit rate 22% among 460 | AID 2331, 2010; in the data active means inhibition above about 9.5%
PP1 counter 3x = PP1 phosphatase inhibitors, counter-screen for PP5 inhibitor project, biochemical, fluorescence, triplicate | shares compounds with PP5 primary | hit rate 4% among 460 | AID 2355, 2010 | inhibition, % at 6.7 µM | PP1 enzyme, fluorescent phosphatase substrate; in the data active means inhibition above about 16%
An asterisk follows results filed as active; nt = not tested or not shown. Only some compounds are listed: those with a hit (about 2.4% of all), similar ones and a draw of the others.

SMILES	GASC-1 inh	PP5 primary	T cruzi repl	H9c2 protect	CTSL1 counter	pCIP destab	PP5 inh confirm	PP1 counter 3x
C/C(=N\NC(=O)c1ccncc1)C12CC3CC(CC(C3)C1)C2	4.0	3.1	-17.8	13.4	0.5	6.2	nt	nt
CCN1C(=O)c2ccccc2Sc2ccc(C(=O)NCCCN(CC(C)C)CC(C)C)cc21	-5.8	0.6	24.6	-5.5	-1.2	3.7	nt	nt
CCn1c2ccccc2c2cc(NC(=O)c3cc(OC)cc(OC)c3)ccc21	3.0	6.1	39.0	2.5	-1.4	-23.9	nt	nt
c1ccc(SCCc2ccncc2)cc1	2.8	-0.2	27.8	-0.6	0.0	-1.7	nt	nt
CN(C)C(=O)CSc1ccc(S(=O)(=O)N2CCOCC2)cn1	22.2	4.0	nt	1.0	nt	nt	nt	nt
CC(C)(C)OC(=O)NCCCC[C@H](NC(=O)c1[nH]cnc1C(=O)Nc1ccccc1)C(=O)OC(C)(C)C	-4.4	10.6*	46.3	32.9	6.7	-8.0	7.8	7.6
COc1ccc(Nc2sc(C(=O)Nc3cccc(Cl)c3)c(N)c2C(=O)Nc2ccccc2OC)cc1	-0.9	11.7*	8.3	nt	3.6	-4.8	0.7	5.8
COc1ccccc1NC(=O)Cn1nc(-c2ccncc2)nc1SCC(=O)NC1CCCC1	2.8	10.6*	11.0	0.0	-1.9	0.6	-6.8	-6.8
CCNc1nc(Nc2ccc(C)c(Cl)c2)c2cnn(C)c2n1	5.5	10.4*	-3.7	0.8	0.6	4.4	0.3	3.0
CC(C)=C1C2CCC1C(C(=O)Nc1sc(C)c(-c3ccc(C(C)C)cc3)c1C(N)=O)C2C(=O)O (stereo not drawn)	-5.7	2.4	4.6	-3.5	7.1	14.6	nt	nt
Cc1ccc(C)c(C(=O)CN2C(=O)NC3(CCCCCC3)C2=O)c1	nt	nt	nt	-4.6	nt	nt	nt	nt
CCOc1cc(/C=C2\SC(=S)N(N3CCOCC3)C2=O)ccc1O	0.3	0.0	-6.8	-12.1	-1.1	3.5	nt	nt
COC(=O)c1c(NC(=O)C2C3CCC(O3)C2C(=O)O)sc2c1CCCCCC2 (stereo not drawn)	-5.4	11.8*	-5.8	3.7	-1.3	-43.4	-0.1	-0.5
Cc1nnc(NC(=O)C23CC4CC(CC(C4)C2)C3)s1	1.9	-0.9	-10.1	-1.2	3.3	-10.4	nt	nt
O=C(CC1OC(=O)c2ccccc21)Nc1cc(Cl)ccc1N1CCOCC1 (stereo not drawn)	12.4	nt	nt	2.1	nt	nt	nt	nt
Cc1ccc(CN(C(=O)COc2cccc(C)c2C)C2CCS(=O)(=O)C2)o1 (stereo not drawn)	10.1	3.4	-7.0	3.0	2.0	10.3	nt	nt
CCOC(=O)c1c(C(F)(F)C(F)(F)C(F)(F)C(F)(F)F)n[nH]c1C	-5.8	13.6*	3.1	-12.4	4.6	-4.1	9.9*	12.6
COc1cc(/C=C/C(=O)Nc2cc(C(F)(F)F)ccc2Cl)cc(OC)c1OC	6.3	9.9*	-1.2	8.1	-0.1	4.0	3.9	3.1
COc1ccc(C2(NC(C)=O)CCN(Cc3cccnc3)CC2)cc1	1.9	3.6	-1.1	7.9	-5.0	6.7	nt	nt
Cc1cccc[n+]1CCCCCCCCCC[n+]1ccccc1C	-23.3	-0.7	-15.5	-7.5	3.4	3.9	nt	nt
COC(=O)c1ccc(NC(=O)CCc2nnc3ccc(N4CCC5(CC4)OCCO5)nn23)cc1	4.1	0.9	13.2	-1.5	3.1	-6.0	nt	nt
CCCCn1c(NC(=O)c2ccccc2Cl)c(C#N)c2nc3ccccc3nc21	34.9	12.1*	14.8	-34.6	6.4	-21.8	40.4*	27.1*
CCCn1c(SCC(=O)NC2CCCC2)nnc1-c1ccccn1	-11.2	10.7*	-2.1	-1.2	-4.3	1.2	-2.9	-4.0
CC(=O)N(CN1C(=O)c2ccc([N+](=O)[O-])cc2C1=O)c1cccc(C(=O)O)c1	-0.1	22.9*	-9.8	2.4	0.1	2.7	-1.7	-3.9
COc1cccc(CC2(CO)CCN(Cc3cnc(N4CCOCC4)s3)CC2)c1	16.0	-0.9	36.6	14.2	-4.0	-4.0	nt	nt
SMILES	GASC-1 inh	PP5 primary	T cruzi repl	H9c2 protect	CTSL1 counter	pCIP destab	PP5 inh confirm	PP1 counter 3x
Cc1c(C(=O)N/N=C/c2ccc(N3CCOCC3)cc2)nc2ccccn12	-6.6	-0.2	-2.9	11.5	-0.9	5.3	nt	nt
COc1ccc(CC(=O)N(C)Cc2ccc(OC(F)F)cc2)cc1S(=O)(=O)N1CCOCC1	nt	nt	nt	0.0	nt	nt	nt	nt
O=[N+]([O-])c1ccc(N(c2ccccc2)c2ccccc2)cc1	-2.4	9.9*	38.8	-12.4	2.0	-12.1	-2.4	-1.2
COc1ccc(O)c(/C=N/NC(=S)Nc2cccc(S(=O)(=O)N(C)C)c2)c1	8.7	12.2*	9.4	37.6	1.8	6.8	0.1	0.3
S=C1NC2=C(CCC/C2=C\c2ccccc2)C(c2ccccc2)N1 (stereo not drawn)	6.2	-0.4	24.5	-4.2	-1.9	-7.3	nt	nt
O=C(NCc1ccccn1)c1ccco1	3.8	-0.9	-19.4	2.6	2.5	-12.1	nt	nt
Cc1ccc(-c2c(C)sc(NC(=O)C3C4CCC(O4)C3C(=O)O)c2C(=O)OC(C)C)cc1 (stereo not drawn)	1.4	13.3*	-13.6	6.0	0.7	1.8	-2.5	2.8
O=C1c2ccccc2C(=O)C12OC2c1cccc2ccccc12 (stereo not drawn)	32.0	10.0*	-21.1	5.8	62.3*	-0.2	34.9*	16.8*
CC(C)C[C@H](NC(=O)c1[nH]cnc1C(=O)Nc1ccccc1)C(=O)OC(C)(C)C	4.5	9.8*	22.8	14.3	6.5	-3.5	7.4	6.5
COC(=O)[C@]1(Cc2ccccc2)N[C@H](CN(C)C(=O)Nc2ccc(OC)cc2)[C@@H]2C(=O)N(Cc3ccccc3)C(=O)[C@@H]21	-54.3	nt	nt	18.6	nt	nt	nt	nt
CC(C)C[C@H](NC(=O)c1nc[nH]c1C(=O)N[C@@H](CCCCNC(=O)OC(C)(C)C)C(=O)OC(C)(C)C)C(=O)OC(C)(C)C	1.2	13.8*	20.7	15.8	8.9	-3.6	9.3	11.5
Cc1ccc([C@H]2C[C@@H](O)[C@H](n3cc(-c4ccc(F)cc4)nn3)CN2C(=O)c2cccs2)cc1	nt	nt	nt	-17.0	nt	nt	nt	nt
CCCCN(C)S(=O)(=O)c1cc2c(cc1Br)CCN2C(=O)C1CC1	nt	nt	nt	-2.3	nt	nt	nt	nt
O=C(NC(=O)c1c(F)cccc1F)Nc1cccc(Oc2ncc(Cl)cn2)c1	nt	nt	nt	-0.8	nt	nt	nt	nt
O=C(Nc1ccc(C2CCCCC2)cc1)C1CCN(c2ncccn2)CC1	38.8	10.2*	-8.6	-1.1	-0.2	-10.4	-4.0	-3.0
Cc1cccc(C)c1NC(=O)c1ccc([N+](=O)[O-])s1	1.1	0.0	48.7	-2.6	7.5	0.2	nt	nt

Source: PubChem (several laboratories)
